The results in this text go back to ChEMBL document CHEMBL3526077, “Prediction of human metabolism of FK3453 by aldehyde oxidase using chimeric mice transplanted with human or rat hepatocytes” (Drug Metab Dispos, 2012).

A short description of data set [1]: Drug excretion in feces of chimeric mouse transplanted with human hepatocytes at 3 mg/kg, iv as single dose. More on the design: dose 3 mg/kg, route intravenous. In kind it is ADME, organism-based, Hepatocyte. The conditions noted are these: read-out: Drug excretion. Put shortly: (§1)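 After a 3 mg/kg i.v. dose, pooled urine and feces were collected from metabolic cages over 0–24 hr (n=3). Samples were homogenized in 10 volumes of water, mixed with acetonitrile and analysed by UPLC (UV 254 nm) and LC/MS/MS. Excretion expressed as % of dose.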

Data set [2] concerns Mus musculus. As to the kind of experiment: Drug metabolism in plasma of chimeric mouse transplanted with rat hepatocytes at 3 mg/kg, iv as single dose. The class given is ADME, organism-based, Hepatocyte. More on the design: dose 3 mg/kg, route intravenous. The gist of the method: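 Pooled plasma from h-PXB or r-PXB mice after a 3 mg/kg i.v. dose was mixed with an equal volume of acetonitrile and centrifuged. Metabolites were profiled by C18 UPLC with ammonium formate/acetonitrile gradient, UV 254 nm, and Orbitrap MS/MS. Scored as detected or not detected.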

Data set [3] is described as follows: Half life in rat at 3 mg/kg, iv. In kind it is ADME, organism-based. More on the design: dose 3 mg/kg, route intravenous. The conditions noted are these: in vivo.
The nature of data set [4]: Retention time of the compound by UV/mass spectrometry. The class given is physicochemical. The gist of the method:
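Retention time on Acquity BEH C18 column (1.7 µm, 2.1×100 mm). Mobile phase 5 mM ammonium formate with 5% acetonitrile against acetonitrile, at 0.2 mL/min. Gradient: 100:0 to 2.5 min, linear to 65:35 by 25 min, 10:90 to 27 min. Detection by UV at 254 nm and MS.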

The nature of data set [5]: Oral bioavailability in rat at 3.2 mg/kg. The class given is ADME, organism-based. The note with it: in vivo.
Data set [6] is described as follows: Total clearance in chimeric mouse transplanted with human hepatocytes at 3 mg/kg, iv. In kind it is ADME, organism-based, Hepatocyte. More on the design: dose 3 mg/kg, route intravenous. The gist of the method: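 Single 3 mg/kg intravenous dose in 10% DMSO, 10% PEG400 with equimolar HCl in saline to h-PXB or r-PXB mice (n=3~4). Orbital-vein plasma collected over 0–6 hr and measured by LC/MS/MS. Non-compartmental analysis; AUC by trapezoidal rule extrapolated to infinity; CLt = Dose/AUCiv.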

Data set [7] has as its target T1, aldehyde oxidase (Rattus norvegicus, UniProt Q9Z0U5).
T1 sequence (Q9Z0U5 whole entry): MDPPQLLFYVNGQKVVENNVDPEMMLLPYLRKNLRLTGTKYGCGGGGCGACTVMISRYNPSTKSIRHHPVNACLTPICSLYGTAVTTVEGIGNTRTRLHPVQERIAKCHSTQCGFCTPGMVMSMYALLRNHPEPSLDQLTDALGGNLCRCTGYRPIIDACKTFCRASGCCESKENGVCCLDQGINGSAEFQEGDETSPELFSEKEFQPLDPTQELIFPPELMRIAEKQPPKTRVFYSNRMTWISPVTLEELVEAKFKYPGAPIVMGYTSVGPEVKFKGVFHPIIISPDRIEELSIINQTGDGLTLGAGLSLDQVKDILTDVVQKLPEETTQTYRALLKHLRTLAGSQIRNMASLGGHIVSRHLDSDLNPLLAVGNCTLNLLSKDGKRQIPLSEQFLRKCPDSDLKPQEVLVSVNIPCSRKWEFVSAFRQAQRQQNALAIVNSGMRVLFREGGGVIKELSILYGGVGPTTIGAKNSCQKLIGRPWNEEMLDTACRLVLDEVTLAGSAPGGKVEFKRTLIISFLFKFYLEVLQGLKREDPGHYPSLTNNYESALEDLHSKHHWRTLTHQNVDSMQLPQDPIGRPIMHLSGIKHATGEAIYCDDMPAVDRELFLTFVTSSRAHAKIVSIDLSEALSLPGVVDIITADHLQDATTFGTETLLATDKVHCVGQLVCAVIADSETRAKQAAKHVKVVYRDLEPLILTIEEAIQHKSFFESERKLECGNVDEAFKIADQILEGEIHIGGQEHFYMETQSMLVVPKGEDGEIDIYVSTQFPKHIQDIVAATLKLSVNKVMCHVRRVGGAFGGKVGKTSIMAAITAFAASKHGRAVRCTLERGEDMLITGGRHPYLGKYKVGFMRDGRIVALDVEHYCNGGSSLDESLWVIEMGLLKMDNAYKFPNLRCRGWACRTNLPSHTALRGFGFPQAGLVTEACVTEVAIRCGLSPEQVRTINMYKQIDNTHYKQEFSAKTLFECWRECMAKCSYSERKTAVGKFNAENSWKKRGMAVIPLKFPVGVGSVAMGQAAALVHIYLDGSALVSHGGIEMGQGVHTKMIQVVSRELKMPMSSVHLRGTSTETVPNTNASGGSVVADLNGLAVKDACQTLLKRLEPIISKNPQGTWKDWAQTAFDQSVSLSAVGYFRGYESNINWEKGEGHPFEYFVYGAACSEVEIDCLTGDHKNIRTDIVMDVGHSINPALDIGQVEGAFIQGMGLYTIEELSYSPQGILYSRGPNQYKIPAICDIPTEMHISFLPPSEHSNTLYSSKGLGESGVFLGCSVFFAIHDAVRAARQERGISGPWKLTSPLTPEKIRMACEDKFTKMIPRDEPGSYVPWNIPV
In words: Activity of aldehyde oxidase in hepatocytes isolated from chimeric mouse transplanted with rat hepatocytes assessed as enzyme-mediated drug metabolism measured as compound remaining at 10 uM after 2 hrs by LC/MS/MS analysis. In kind it is ADME, cell-based, Hepatocyte. The note with it: read-out: Stability. Put shortly:
(§2)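 Fresh hepatocytes from h-PXB mice (mouse cells removed with 66Z rat IgG and anti-rat IgG magnetic beads) or r-PXB mice, 1×10^6 cells/mL in serum-free Krebs-Henseleit buffer. Incubated with 10 μM compound (0.5% acetonitrile) at 37°C under 5% CO₂/95% O₂ with shaking, sampled 0–2 hr. Quenched with acetonitrile, analysed by LC/MS/MS, n=3. CLint derived from first-order depletion rate constant.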

The nature of data set [8]: AUC in rat at 3.2 mg/kg, po. Further details: dose 3.2 mg/kg, route oral. In kind it is ADME, organism-based. The note with it: plasma.
Data set [9] has as its target T2, aldehyde oxidase (Homo sapiens, UniProt Q06278).
T2 sequence (Q06278 whole entry): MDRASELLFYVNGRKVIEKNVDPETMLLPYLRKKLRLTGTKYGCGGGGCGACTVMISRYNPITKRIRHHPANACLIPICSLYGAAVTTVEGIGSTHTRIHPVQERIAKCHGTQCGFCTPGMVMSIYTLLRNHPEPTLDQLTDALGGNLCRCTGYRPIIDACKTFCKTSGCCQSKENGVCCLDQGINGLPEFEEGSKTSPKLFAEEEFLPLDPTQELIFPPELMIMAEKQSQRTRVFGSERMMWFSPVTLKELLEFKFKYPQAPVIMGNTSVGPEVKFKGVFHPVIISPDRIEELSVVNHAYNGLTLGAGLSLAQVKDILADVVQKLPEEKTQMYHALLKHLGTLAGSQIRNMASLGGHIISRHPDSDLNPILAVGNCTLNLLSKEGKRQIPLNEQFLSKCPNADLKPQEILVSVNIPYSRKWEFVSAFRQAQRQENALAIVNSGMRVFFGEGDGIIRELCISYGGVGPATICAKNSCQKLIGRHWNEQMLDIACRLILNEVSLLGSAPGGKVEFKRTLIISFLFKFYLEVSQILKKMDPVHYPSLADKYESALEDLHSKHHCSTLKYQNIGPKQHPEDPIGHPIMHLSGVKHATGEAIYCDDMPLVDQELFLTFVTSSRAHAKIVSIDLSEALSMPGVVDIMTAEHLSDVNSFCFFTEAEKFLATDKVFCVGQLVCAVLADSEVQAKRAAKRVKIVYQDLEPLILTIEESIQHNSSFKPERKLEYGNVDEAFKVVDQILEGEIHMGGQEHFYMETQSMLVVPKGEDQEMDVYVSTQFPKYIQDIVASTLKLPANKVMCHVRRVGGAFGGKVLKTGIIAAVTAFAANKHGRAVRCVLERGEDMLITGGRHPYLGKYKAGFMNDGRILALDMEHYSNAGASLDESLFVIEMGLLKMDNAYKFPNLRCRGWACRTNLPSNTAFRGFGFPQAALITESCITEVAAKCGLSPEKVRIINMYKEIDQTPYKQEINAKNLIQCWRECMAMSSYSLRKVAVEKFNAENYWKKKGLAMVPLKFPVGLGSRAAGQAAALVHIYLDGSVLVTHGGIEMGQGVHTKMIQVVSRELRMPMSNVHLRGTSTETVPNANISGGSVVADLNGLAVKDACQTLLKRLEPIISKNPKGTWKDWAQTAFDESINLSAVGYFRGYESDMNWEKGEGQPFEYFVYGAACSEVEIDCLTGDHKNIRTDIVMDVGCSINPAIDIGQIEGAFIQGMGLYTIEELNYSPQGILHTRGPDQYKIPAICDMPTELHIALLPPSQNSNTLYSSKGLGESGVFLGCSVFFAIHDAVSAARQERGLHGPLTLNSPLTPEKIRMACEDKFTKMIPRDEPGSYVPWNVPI
In words: Activity of aldehyde oxidase in hepatocytes isolated from chimeric mouse transplanted with human hepatocytes assessed as enzyme-mediated drug metabolism measured as compound remaining at 10 uM after 2 hrs by LC/MS/MS analysis. The note with it: read-out: Stability. In kind it is ADME, cell-based, Hepatocyte. Put shortly: as §2

Data set [10] can be described thus: Cmax in rat at 3.2 mg/kg, po. In kind it is ADME, organism-based. More on the design: dose 3.2 mg/kg, route oral. The note with it: in vivo.
Data set [11] in a line: Drug excretion in feces of chimeric mouse transplanted with rat hepatocytes at 3 mg/kg, iv as single dose. The conditions noted are these: read-out: Drug excretion. More on the design: dose 3 mg/kg, route intravenous. The class given is ADME, organism-based, Hepatocyte. The gist of the method: as §1
Data set [12] in a line: Total clearance in rat at 3 mg/kg, iv. In kind it is ADME, organism-based. Further details: dose 3 mg/kg, route intravenous. The note with it: in vivo.
Data set [13] can be described thus: Cmax in human at 10 mg, po. The class given is ADME, organism-based. Further details: dose 10 mg, route oral. The conditions noted are these: in vivo.
Data set [14] in a line: Oral bioavailability in chimeric mouse transplanted with human hepatocytes at 3 mg/kg. The class given is ADME, organism-based, Hepatocyte.
The nature of data set [15]: Drug excretion in urine of chimeric mouse transplanted with human hepatocytes at 3 mg/kg, iv as single dose. In kind it is ADME, organism-based, Hepatocyte. More on the design: dose 3 mg/kg, route intravenous. The conditions noted are these: read-out: Drug excretion. The gist of the method:
as §1

The nature of data set [16]: AUC in chimeric mouse transplanted with rat hepatocytes at 3 mg/kg, po. The class given is ADME, organism-based, Hepatocyte. More on the design: dose 3 mg/kg, route oral. The gist of the method:
(§3)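 Single 3 mg/kg oral dose of compound in 50% PEG400 with equimolar HCl in saline to h-PXB or r-PXB mice (n=3~4). Orbital-vein blood (heparinized) taken over 0–6 hr; plasma stored at -30°C and assayed by LC/MS/MS. Non-compartmental analysis: Cmax from observed values, AUC by trapezoidal rule extrapolated to infinity, CLoral = Dose/AUCpo.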

Data set [17] in a line: Clearance in chimeric mouse transplanted with human hepatocytes at 3 mg/kg, po. The class given is ADME, organism-based, Hepatocyte. More on the design: dose 3 mg/kg, route oral. The gist of the method:
as §3

A short description of data set [18]: AUC in human at 10 mg, po. The class given is ADME, organism-based. The note with it: plasma.

For `CC(C)n1nc(-c2cnc(N)nc2-c2ccccc2)ccc1=O`, the dose excreted in data set [1] was 0.1%; in data set [11], 1.1%; in data set [15], 0.1%. Further, the Drug metabolism entry in data set [2] is given as “metabolite_detected”. Moreover, the half-life in data set [3] is 24 min. This compound had a Retention_time in data set [4] of 20 min. For the same compound, the bioavailability worked out at 34.6% in data set [5] and 29.4% in [14]. Besides, the clearance stood at 4.24 L/h/kg in [6] and 0.648 L/h/kg in data set [12]. The remaining at 2 h, 10 µM was found to be 58.4% in [7] and 27.5% in data set [9]. In addition, the results for the AUC in data set [8], in data set [16] and in data set [18] were 1.79 µg·h/mL, 0.811 µg·h/mL and 0.00219 µg·h/mL, respectively. Besides, the Cmax was 0.544 µg/mL in [10] and 0.0015 µg/mL in [13]. This compound also yielded a CL/F in data set [17] of 14.1 L/h/kg.
